This is a sample that favours compounds with a hit; in the whole collection about 1.2% have one here.
ARFGAP1 inh: inhibitors of rat ARFGAP1 GAP activity, primary screen, biochemical, fluorescence polarization, GDP tracer; ADP-ribosylation factor GTPase-activating protein 1 (Rattus norvegicus), Q62848; Arfgap1-stimulated ARF1 GTP hydrolysis, GDP FP detection; inhibition, % at 16.5 µM; 360,000 tested, 0.26% active;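 active = inhibition above a per-plate limit, mean inhibition of low control wells plus 3 SD, cut at about 25% in these data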;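 note: 0% = DMSO wells with enzyme and 100% = wells lacking Arfgap1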
Target sequence (Q62848 1-136 limits assumed): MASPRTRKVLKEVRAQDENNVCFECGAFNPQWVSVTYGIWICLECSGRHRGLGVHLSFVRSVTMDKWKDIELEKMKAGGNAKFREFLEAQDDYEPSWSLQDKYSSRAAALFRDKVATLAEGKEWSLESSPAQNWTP
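Repeats: one replicate per compound; assay system: rat Arfgap1 catalytic domain, aa 1-136; times: enzyme reaction 120 min at 25 °C after 20 min preincubation; detection: FP of antibody-bound GDP Alexa 633 tracer, ex 620/em 688 nm; benchmarks: high control wells lacking Arfgap1, low control full reaction with DMSO; reagent: human ARF1(Δ1-17)-GTP substrate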
IDE act: human IDE activators in live cells, primary screen, fluorescence polarization, HEK cells, FAbeta-B substrate; 340,000 tested, 0.073% active; FAbeta-B cleavage; 0% vehicle, 100% cell-free pure enzyme wells; activation, % at 5.96 µM; Insulin-degrading enzyme (Homo sapiens), P14735;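 active = activation above the mean of all tested compounds plus 3 SD, set per screening campaign, cut at about 17% in these data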
PREPL inhibitor: PREPL enzyme inhibitors, primary screen, biochemical, fluorescence polarization. AID 2751, 2010. inhibition, % at 5.96 µM. Prolyl endopeptidase-like (Homo sapiens), Q4J6C6. recombinant PREPL, fluorescence polarization activity-based probe. 320,000 tested, 0.68% active;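 note: 0% = enzyme with DMSO and 100% = wells lacking enzyme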
IDE inh: human IDE inhibitors in live cells, primary screen, fluorescence polarization, HEK cells, FAbetaB substrate; FAbetaB cleavage; inhibition, % at 5.59 µM; 320,000 tested, 0.41% active; AID 434962, 2010;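 active = percent inhibition above the average of all tested compounds plus 3 SD, set per screening campaign, cut at about 16% in these data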;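 note: IDE supplied by intact live HEK cells; FP after avidin binding of uncleaved biotin substrate so inhibition keeps polarization high; 0% = DMSO wells and 100% = 60 µM reference IDE inhibitor Ii1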
ASAP1 inh: inhibitors of human ASAP1 ArfGAP activity, primary screen, biochemical, fluorescence polarization; inhibition, % at 16.5 µM; 360,000 tested, 0.19% active; ASAP1-stimulated ARF1 GTP hydrolysis, GDP FP detection; Arf-GAP with SH3 domain, ANK repeat and PH domain-containing protein 1 (Homo sapiens), …; AID 624377, 2012; in the data active = inhibition above about 25%;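 note: 0% = vehicle with enzyme and substrate and 100% = no enzyme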
PREPL confirm: human PREPL enzyme inhibitors, confirmation, biochemical, fluorescence polarization. shares compounds with PREPL inhibitor. recombinant PREPL, fluorescence polarization activity probe. inhibition, % at 5.96 µM. 2,000 tested, 67% active. AID 2803, 2010;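 note: 0% = protein with DMSO and 100% = wells lacking protein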
IDE cell inh cf: human IDE inhibitors in live cells, confirmation, fluorescence polarization, HEK cells, FAbetaB substrate; shares compounds with IDE inh; FAbetaB cleavage; inhibition, % at 5.59 µM; 1,200 tested, 51% active; AID 435028, 2010;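 active = mean inhibition across triplicate wells above the cutoff set by the earlier primary insulin-degrading enzyme screen, cut at about 16% in these data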;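 note: 0% = DMSO wells and 100% = 60 µM reference IDE inhibitor Ii1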
HEK293 tox: cytotoxicity in HEK cells, cytotoxicity control for IDE inhibitor project, cell-based, luminescence; shares compounds with IDE inh; 1,200 tested, 28% active; inhibition, % at 5.59 µM; HEK293 cytotoxicity, ATP luminescence; AID 449730, 2010; in the data active = inhibition above about 22%;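 note: 0% = vehicle wells and 100% = reference cytotoxic drug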
ASAP1 inh confirm: ASAP1 GAP activity inhibitors, confirmation, biochemical, fluorescence polarization, human, triplicate. shares compounds with ASAP1 inh. 620 tested, 37% active. ASAP1-stimulated Arf1 GTPase, GDP fluorescence polarization. inhibition, % at 16.5 µM;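 active = mean inhibition over triplicates exceeds the hit threshold derived for the earlier primary screening run, cut at about 25% in these data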
ARFGAP1 confirm: ARFGAP1 inhibitor hit confirmation, biochemical, fluorescence polarization, triplicate; shares compounds with ARFGAP1 inh; ARFGAP1-stimulated ARF1 GTP hydrolysis, GDP tracer FP; inhibition, % at 16.5 µM; 890 tested, 30% active;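 active = average inhibition over triplicates above the hit cutoff set in the earlier primary screen, cut at about 25% in these data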;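 note: 0% = Arfgap1 plus ARF1-GTP with DMSO and 100% = wells lacking Arfgap1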
* hit, by the source's call. Cut-off read from the data, not from the text of the source, unless noted: active = inhibition above about 43%; inactive = the rest.

O=C(C[C@H]1C/C=C\CC[C@@H](Cc2ccc(F)cc2)C(=O)OC[C@H]2CCCN2C1=O)N[C@@H](CO)Cc1ccccc1 was read as ARFGAP1 inh 2, IDE act 4, PREPL inhibitor 53*, IDE inh 5, ASAP1 inh 13 and PREPL confirm 54*.
Screening CCOc1ccc(CCNC(=O)CN2C(=O)NC3(CCCCC3C)C2=O)cc1OCC (configuration not stated) returned ARFGAP1 inh -7, IDE act 2, PREPL inhibitor -5, IDE inh -2 and ASAP1 inh -5.
Cc1c(C(=O)NC2CCCC2)oc2ccccc12 was read as ARFGAP1 inh -7, IDE act 4, PREPL inhibitor 2, IDE inh -2 and ASAP1 inh 5.
COC(=O)C1=C(C)N(Cc2ccc(C(F)(F)F)cc2)C(=NCc2ccc(OC)cc2)NC1c1ccccc1C(F)(F)F (configuration not stated) was read as ARFGAP1 inh 0 and ASAP1 inh 7.
`CC[C@@H](C)[C@@H]1CN([C@@H](CN2CCC[C@H]2CN2C(N)=NC[C@@H]2Cc2ccccc2)C(C)C)C(=N)N1CCCC1CCCC1` gave IDE act 10, PREPL inhibitor 56*, IDE inh 3 and PREPL confirm 50*.
`Nc1ccc2nc(-c3cccc(-c4nc5ccc(N)cc5[nH]4)n3)[nH]c2c1` gave ARFGAP1 inh active, IDE act 6, PREPL inhibitor 56*, IDE inh 1, ASAP1 inh active, PREPL confirm 38, ASAP1 inh confirm active and ARFGAP1 confirm active.
CC(C)(C)SCCNC(=O)c1ccc(Cl)c([N+](=O)[O-])c1 was read as ARFGAP1 inh 12, IDE act -4, PREPL inhibitor 4, IDE inh 4 and ASAP1 inh -4.
For COc1ccc(-n2c(SCC(=O)N(C)C3CCS(=O)(=O)C3)nc3ccc(O)cc3c2=O)cc1OC (configuration not stated) the results were ARFGAP1 inh 5, IDE act 1, PREPL inhibitor 5, IDE inh 4 and ASAP1 inh 10.
Screening O=c1oc2c3c4c(cc2c(C(F)(F)F)c1CCN1CCOCC1)CCCN4CCC3 returned ARFGAP1 inh 1, IDE act -49, PREPL inhibitor 55*, IDE inh 37*, ASAP1 inh 10, PREPL confirm 61*, IDE cell inh cf 68* and HEK293 tox 10.
For C[C@@H]1NS(=O)(=O)c2cccc(Cl)c2O[C@@H]1c1ccccc1 the results were ARFGAP1 inh -1 and ASAP1 inh -4.
`CCN1CCCC1CNC(=O)c1ccc2c(c1)NC(=O)/C(=C\c1ccc(OC)c(OC)c1)S2` (configuration not stated) gave ARFGAP1 inh 39*, IDE act 4, PREPL inhibitor 56*, IDE inh -1, ASAP1 inh 24, PREPL confirm 61* and ARFGAP1 confirm 83*.

Screening results deposited in PubChem by The Scripps Research Institute Molecular Screening Center.
